Source: ChEMBL document CHEMBL1124186, “Synthesis and evaluation of tylosin-related macrolides modified at the aldehyde function: a new series of orally effective antibiotics” (1988)
Values after ≈ are worked out from the molar mass of the structure shown.

Assays:
[1] = system: Streptococcus pneumoniae; assay: In vivo effective dose against experimental infections in mice Strep. pneumoniae park when administered sc; format: functional
[2] = system: Streptococcus; assay: In vitro antimicrobial activity against aerobic bacteria Streptococcus C 24; format: functional
[3] = system: Mus musculus; assay: Peripheral plasma levels in mice after oral administration of 50 mg/kg dose for 0.25 hr; format: functional, organism-based; set-up: dose 50 mg/kg
In short: (§1)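 Mice were given the compound orally and sampled for peripheral plasma at each time point. Plasma was assayed microbiologically against Micrococcus luteus seeded in Antibiotic Medium 1. Inhibition zone sizes were read, and concentrations were calculated from each compound's own standard curve. Each value is the mean of five mice per time point.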

[4] = system: Staphylococcus aureus; assay: In vitro antimicrobial activity against aerobic bacteria Staphylococcus aureus X400; format: functional
[5] = system: Clostridium perfringens; assay: In vitro antimicrobial activity against anaerobic bacteria clostridium perfringens 81,; format: functional
[6] = system: Collinsella aerofaciens; assay: In vitro antimicrobial activity against anaerobic bacteria eubacterium aerofaciens 1235; format: functional
[7] = system: Streptococcus viridans; assay: In vitro antimicrobial activity against aerobic bacteria Streptococcus viridans 9943; format: functional
[8] = system: Peptoniphilus asaccharolyticus; assay: In vitro antimicrobial activity against anaerobic bacteria peptococcus asaccharolyticus 1302; format: functional
[9] = system: Enterococcus faecium; assay: In vitro antimicrobial activity against Streptococcus faecium X66; format: functional, streptococcus fae-cium
[10] = system: Rattus norvegicus; assay: Peripheral plasma levels in rats after oral administration of 100 mg/kg dose for 4 hr; format: functional, organism-based; set-up: dose 100 mg/kg
In short: (§2)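 Rats received 100 mg/kg orally and were sampled for peripheral plasma. Concentrations were measured by Micrococcus luteus agar-diffusion microbiological assay in Antibiotic Medium 1, with zone sizes converted using the standard curve for the appropriate compound. Each value is the average of three rats per time point.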

[11] = In vitro antimicrobial activity against anaerobic bacteria peptostreptococcus intermedius 1264; format: functional
[12] = system: Mus musculus; assay: Peripheral plasma levels in mice after oral administration of 100 mg/kg dose for 0.5 hr; format: functional, organism-based; set-up: dose 100 mg/kg; in short: as §1
[13] = system: Streptococcus; assay: In vitro antimicrobial activity against aerobic bacteria Streptococcus G Kruder; format: functional; settings: Streptococcus; read-out: MIC
[14] = system: Prevotella melaninogenica; assay: In vitro antimicrobial activity against anaerobic bacteria bacteroides melaninogenicus 1856,; format: functional
[15] = system: Streptococcus; assay: In vitro antimicrobial activity against aerobic bacteria Streptococcus B 8; format: functional
[16] = system: Phocaeicola vulgatus; assay: In vitro antimicrobial activity against anaerobic bacteria bacteroides vulgatus 1211; format: functional
[17] = system: Streptococcus pneumoniae; assay: In vitro antimicrobial activity against aerobic bacteria Streptococcus pneumoniae B1-438; format: functional, streptococcus pneum
[18] = system: Anaerococcus prevotii; assay: In vitro antimicrobial activity against anaerobic bacteria peptococcus prevoti 1281; format: functional
[19] = system: Rattus norvegicus; assay: Peripheral plasma levels in rats after oral administration of 100 mg/kg dose for 0.25 hr; format: functional, organism-based; set-up: dose 100 mg/kg; in short: as §2
[20] = system: Cutibacterium acnes; assay: In vitro antimicrobial activity against anaerobic bacteria propionibacterium acnes 79; format: functional
[21] = system: Prevotella melaninogenica; assay: In vitro antimicrobial activity against anaerobic bacteria bacteroides melaninogenicus 2736; format: functional
[22] = system: Mus musculus; assay: Peripheral plasma levels in mice after oral administration of 100 mg/kg dose for 1 hr; format: functional, organism-based; set-up: dose 100 mg/kg; in short: as §1
[23] = system: Staphylococcus epidermidis; assay: In vitro antimicrobial activity against aerobic bacteria Streptococcus epi 222; format: functional
[24] = system: Bacteroides fragilis; assay: In vitro antimicrobial activity against anaerobic bacteria bacteroides fragilis 111; format: functional
[25] = system: Bacteroides fragilis; assay: In vitro antimicrobial activity against anaerobic bacteria bacteroides fragilis 1936B,; format: functional
[26] = system: Haemophilus influenzae; assay: In vitro antimicrobial activity against aerobic bacteria Haemophilus influenzae MX366,; format: functional
[27] = system: Mus musculus; assay: Peripheral plasma levels in mice after oral administration of 50 mg/kg dose for 4 hr; format: functional, organism-based; set-up: dose 50 mg/kg; in short: as §1
[28] = system: Streptococcus pyogenes; assay: In vivo effective dose against experimental infections in rodent caused by Streptococcus pyogenes C203 when administered orally; format: functional; settings: po
[29] = system: Streptococcus; assay: In vitro antimicrobial activity against aerobic bacteria Streptococcus D 9960; format: functional
[30] = system: Peptostreptococcus anaerobius; assay: In vitro antimicrobial activity against anaerobic bacteria eubacterium peptostreptococcus anaerobius 1428,; format: functional
[31] = system: Rattus norvegicus; assay: Peripheral plasma levels in rats after oral administration of 100 mg/kg dose for 2 hr; format: functional, organism-based; set-up: dose 100 mg/kg; in short: as §2
[32] = system: Streptococcus pneumoniae; assay: In vitro antimicrobial activity against Streptococcus pneumoniae; format: functional
[33] = system: Chlamydia trachomatis; assay: In vitro antimicrobial activity against chlamydia trachomatis.; format: functional
[34] = system: Streptococcus; assay: In vitro antimicrobial activity against aerobic bacteria Streptococcus B 14; format: functional
[35] = system: Fusobacterium; assay: In vitro antimicrobial activity against anaerobic bacteria fusobacterium symbiosum 1470; format: functional
[36] = system: Staphylococcus aureus; assay: In vitro antimicrobial activity against Staphylococcus aureus X1; format: functional
[37] = system: Haemophilus influenzae; assay: In vitro antimicrobial activity against Haemophilus influenzae.; format: functional
[38] = system: Streptococcus sanguinis; assay: In vitro antimicrobial activity against aerobic bacteria Streptococcus sanguis MX132; format: functional
[39] = system: Staphylococcus aureus; assay: In vitro antimicrobial activity against aerobic bacteria Staphylococcus aureus V140,; format: functional
[40] = system: Fusobacterium necrophorum; assay: In vitro antimicrobial activity against anaerobic bacteria usobacterium necrophorum 6054A; format: functional
[41] = system: Streptococcus pyogenes; assay: In vitro antimicrobial activity against Streptococcus pyogenes C203; format: functional
[42] = system: Bacteroides thetaiotaomicron; assay: In vitro antimicrobial activity against anaerobic bacteria bacteroides thetaiotaomicron 1438; format: functional
[43] = system: Staphylococcus epidermidis; assay: In vitro antimicrobial activity against aerobic bacteria Streptococcus epi 270; format: functional
[44] = system: Staphylococcus aureus; assay: In vitro antimicrobial activity against aerobic bacteria Staphylococcus aureus 513E; format: functional
[45] = system: Staphylococcus aureus; assay: In vitro antimicrobial activity against aerobic bacteria Staphylococcus aureus V135; format: functional
[46] = system: Mus musculus; assay: Peripheral plasma levels in mice after oral administration of 50 mg/kg dose for 0.5 hr; format: functional, organism-based; set-up: dose 50 mg/kg; in short: as §1
[47] = system: Haemophilus influenzae; assay: In vitro antimicrobial activity against aerobic bacteria Haemophilus influenzae 76; format: functional
[48] = system: Streptococcus; assay: In vitro antimicrobial activity against aerobic bacteria Streptococcus D 2041; format: functional
[49] = system: Streptococcus; assay: In vitro antimicrobial activity against aerobic bacteria Streptococcus D 8043; format: functional
[50] = system: Staphylococcus aureus; assay: In vitro antimicrobial activity against aerobic bacteria Staphylococcus aureus V41; format: functional
[51] = system: Staphylococcus aureus; assay: In vivo effective dose against experimental infections in mice Staphylococcus aureus X1 when administered orally; format: functional; settings: po
[52] = system: Streptococcus; assay: In vitro antimicrobial activity against aerobic bacteria Streptococcus B 5; format: functional
[53] = system: Rattus norvegicus; assay: Peripheral plasma levels in rats after oral administration of 100 mg/kg dose for 0.5 hr; format: functional, organism-based; set-up: dose 100 mg/kg; in short: as §2
[54] = system: Mus musculus; assay: Peripheral plasma levels in mice after oral administration of 100 mg/kg dose for 4 hr; format: functional, organism-based; set-up: dose 100 mg/kg; in short: as §1
[55] = system: Bacteroides fragilis; assay: In vitro antimicrobial activity against anaerobic bacteria bacteroides fragilis 1877; format: functional
[56] = system: Eikenella corrodens; assay: In vitro antimicrobial activity against anaerobic bacteria bacteroides corrodens 1874; format: functional
[57] = system: Clostridium septicum; assay: In vitro antimicrobial activity against anaerobic bacteria clostridium septicum 1128; format: functional
[58] = system: Clostridioides difficile; assay: In vitro antimicrobial activity against anaerobic bacteria Clostridium difficile 2994; format: functional
[59] = system: Mus musculus; assay: Peripheral plasma levels in mice after oral administration of 50 mg/kg dose for 2 hr; format: functional, organism-based; set-up: dose 50 mg/kg; in short: as §1
[60] = system: Mus musculus; assay: Peripheral plasma levels in mice after oral administration of 50 mg/kg dose for 1 hr; format: functional, organism-based; set-up: dose 50 mg/kg; in short: as §1
[61] = system: Staphylococcus epidermidis; assay: In vitro antimicrobial activity against Staphylococcus epidermidis EPI1; format: functional
[62] = system: Streptococcus pneumoniae; assay: In vivo effective dose against experimental infections in mice Strep. pneumoniae park when administered orally; format: functional; settings: po
[63] = system: Streptococcus pyogenes; assay: In vivo effective dose against experimental infections in rodent caused by Streptococcus pyogenes C203 when administered sc; format: functional
[64] = system: Mus musculus; assay: Peripheral plasma levels in mice after oral administration of 100 mg/kg dose for 0.25 hr; format: functional, organism-based; set-up: dose 100 mg/kg; in short: as §1
[65] = system: Mus musculus; assay: Peripheral plasma levels in mice after oral administration of 100 mg/kg dose for 2 hr; format: functional, organism-based; set-up: dose 100 mg/kg; in short: as §1
[66] = system: Staphylococcus aureus; assay: In vivo effective dose against experimental infections in mice Staphylococcus aureus X1 when administered sc; format: functional
[67] = system: Rattus norvegicus; assay: Peripheral plasma levels in rats after oral administration of 100 mg/kg dose for 1 hr; format: functional, organism-based; set-up: dose 100 mg/kg; in short: as §2

SMILES: CC[C@H]1C[C@@H](C)C(=O)/C=C/C(C)=C/[C@H](CO[C@@H]2O[C@H](C)[C@@H](O)[C@@H](OC)[C@H]2OC)[C@@H](CC)OC(=O)C[C@@H](O)[C@H](C)[C@H]1O[C@@H]1O[C@H](C)[C@@H](O)[C@H](N(C)C)[C@H]1O
- ED50 [1]: > 20 mg/kg
- MIC [2]: 0.5 µg/mL (≈ 0.66 µM)
- Concentration [3]: 0.9 µg/mL
- MIC [4]: 0.5 µg/mL (≈ 0.66 µM)
- MIC [5]: 2 µg/mL (≈ 2.64 µM)
- MIC [6]: 2 µg/mL (≈ 2.64 µM)
- MIC [7]: > 128 µg/mL
- MIC [8]: 2 µg/mL (≈ 2.64 µM)
- MIC [9]: 16 µg/mL (≈ 21.1 µM)
- Concentration [10]: 5.1 µg/mL
- MIC [11]: 4 µg/mL (≈ 5.28 µM)
- Concentration [12]: 4.5 µg/mL
- MIC [13]: 64 µg/mL (≈ 84.4 µM)
- MIC [14]: 1 µg/mL (≈ 1.32 µM)
- MIC [15]: 8 µg/mL (≈ 10.6 µM)
- MIC [16]: 2 µg/mL (≈ 2.64 µM)
- MIC [17]: > 128 µg/mL
- MIC [18]: 2 µg/mL (≈ 2.64 µM)
- Concentration [19]: 4.6 µg/mL
- MIC [20]: 8 µg/mL (≈ 10.6 µM)
- MIC [21]: 4 µg/mL (≈ 5.28 µM)
- Concentration [22]: 3.4 µg/mL
- MIC [23]: 0.12 µg/mL (≈ 0.158 µM)
- MIC [24]: 4 µg/mL (≈ 5.28 µM)
- MIC [25]: 4 µg/mL (≈ 5.28 µM)
- MIC [26]: 16 µg/mL (≈ 21.1 µM)
- Concentration [27]: 0.9 µg/mL
- ED50 [28]: 7 mg/kg
- MIC [29]: 16 µg/mL (≈ 21.1 µM)
- MIC [30]: < 0.5 µg/mL
- Concentration [31]: 8.7 µg/mL
- MIC [32]: 2 µg/mL (≈ 2.64 µM)
- MIC [33]: 0.5 µg/mL (≈ 0.66 µM)
- MIC [34]: 16 µg/mL (≈ 21.1 µM)
- MIC [35]: 2 µg/mL (≈ 2.64 µM)
- MIC [36]: 0.25 µg/mL (≈ 0.33 µM)
- MIC [37]: 16 µg/mL (≈ 21.1 µM)
- MIC [38]: 2 µg/mL (≈ 2.64 µM)
- MIC [39]: 0.5 µg/mL (≈ 0.66 µM)
- MIC [40]: 8 µg/mL (≈ 10.6 µM)
- MIC [41]: 0.5 µg/mL (≈ 0.66 µM)
- MIC [42]: 4 µg/mL (≈ 5.28 µM)
- MIC [43]: > 128 µg/mL
- MIC [44]: 0.25 µg/mL (≈ 0.33 µM)
- MIC [45]: 0.25 µg/mL (≈ 0.33 µM)
- Concentration [46]: 0.5 µg/mL
- MIC [47]: 16 µg/mL (≈ 21.1 µM)
- MIC [48]: 8 µg/mL (≈ 10.6 µM)
- MIC [49]: 8 µg/mL (≈ 10.6 µM)
- MIC [50]: 0.25 µg/mL (≈ 0.33 µM)
- ED50 [51]: 10 mg/kg
- MIC [52]: 8 µg/mL (≈ 10.6 µM)
- Concentration [53]: 7.4 µg/mL
- Concentration [54]: 0.8 µg/mL
- MIC [55]: 4 µg/mL (≈ 5.28 µM)
- MIC [56]: 4 µg/mL (≈ 5.28 µM)
- MIC [57]: < 0.5 µg/mL
- MIC [58]: < 0.5 µg/mL
- Concentration [59]: 2.2 µg/mL
- Concentration [60]: 2 µg/mL
- MIC [61]: 0.25 µg/mL (≈ 0.33 µM)
- ED50 [62]: > 50 mg/kg
- ED50 [63]: 4.3 mg/kg
- Concentration [64]: 2.6 µg/mL
- Concentration [65]: 2.3 µg/mL
- ED50 [66]: 2.2 mg/kg
- Concentration [67]: 7.2 µg/mL
